We go through 2 molecules from ChEMBL document CHEMBL3102750 (J Med Chem, 2013).

What is called inhibition is the change of the read-out against control, counted positive when it falls. As a reminder, the IC50 is the concentration at which inhibition is half-maximal.

Series [1] concerns the target T1, Muscarinic acetylcholine receptor M5 (Homo sapiens) (UniProt P08912).
T1 sequence (whole entry): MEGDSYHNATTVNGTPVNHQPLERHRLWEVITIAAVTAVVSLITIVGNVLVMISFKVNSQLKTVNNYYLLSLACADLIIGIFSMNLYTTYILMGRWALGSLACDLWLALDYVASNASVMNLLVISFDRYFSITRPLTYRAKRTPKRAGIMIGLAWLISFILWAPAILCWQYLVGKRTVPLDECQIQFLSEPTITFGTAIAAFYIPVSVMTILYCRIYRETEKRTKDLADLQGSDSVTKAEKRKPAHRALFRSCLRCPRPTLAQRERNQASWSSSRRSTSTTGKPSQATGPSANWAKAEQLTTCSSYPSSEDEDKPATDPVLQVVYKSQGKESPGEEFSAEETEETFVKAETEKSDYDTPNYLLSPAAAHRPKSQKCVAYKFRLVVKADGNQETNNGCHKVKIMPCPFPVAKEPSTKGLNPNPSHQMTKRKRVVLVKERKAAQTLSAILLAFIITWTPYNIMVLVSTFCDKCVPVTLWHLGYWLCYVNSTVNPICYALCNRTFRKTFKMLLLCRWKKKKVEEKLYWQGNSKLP
As to the kind of experiment: Negative allosteric modulation of human muscarinic acetylcholine receptor M5 expressed in CHO cells assessed as reduction of acetylcholine-induced calcium mobilization at 10 uM incubated for 150 secs prior to acetylcholine induction by Fluo-4 AM staining-based fluorescence assay relative to control. The series is classed as functional, cell-based. Further details: scale not given: the % may be the effect or the level left. Background: Calcium flux is commonly read through the fluorescence of an indicator in the cells.

Series [2] has as its target Cannabinoid receptor 1 (Homo sapiens) (UniProt P21554). Briefly: Binding affinity to human CB1 receptor at 10 uM by radioligand binding assay relative to control.
Series [3] is described as follows: Elimination half life in Sprague-Dawley rat at 1 mg/kg, iv. Further details: dose 1 mg/kg, route intravenous. As to conditions: in vivo, read-out: beta t1/2 (converted). It is filed as ADME, organism-based.
The test system of series [4] is Plasma. Briefly: Fraction unbound in human plasma at 5 uM after 4 hrs by equilibrium dialysis method. It is filed as ADME, cell-free. The gist of the method:
(§1)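 Fraction unbound determined in plasma from rat, cynomolgus monkey and human.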
(In equilibrium dialysis only unbound substance equilibrates across the membrane.)

Series [5] has as its target T2, Cytochrome P450 1A2 (Homo sapiens, UniProt P05177).
T2 sequence (P05177 whole entry): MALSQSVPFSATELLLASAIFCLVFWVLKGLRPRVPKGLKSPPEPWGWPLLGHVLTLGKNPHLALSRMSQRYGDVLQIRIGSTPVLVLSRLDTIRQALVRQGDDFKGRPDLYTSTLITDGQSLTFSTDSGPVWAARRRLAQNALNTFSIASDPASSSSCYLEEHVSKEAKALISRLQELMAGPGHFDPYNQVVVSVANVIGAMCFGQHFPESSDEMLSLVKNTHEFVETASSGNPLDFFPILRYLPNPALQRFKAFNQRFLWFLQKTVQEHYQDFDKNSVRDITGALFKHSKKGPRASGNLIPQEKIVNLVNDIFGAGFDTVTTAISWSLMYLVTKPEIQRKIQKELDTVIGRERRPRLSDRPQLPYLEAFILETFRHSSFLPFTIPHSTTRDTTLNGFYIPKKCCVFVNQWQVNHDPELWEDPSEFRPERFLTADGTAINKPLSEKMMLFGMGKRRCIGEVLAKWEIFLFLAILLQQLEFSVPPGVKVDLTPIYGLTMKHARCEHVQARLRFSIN
Briefly: Inhibition of CYP1A2 in human liver microsomes using phenacetin as substrate preincubated for 15 mins followed by NADPH addition measured after 8 mins by LC/MS/MS analysis. The series is classed as ADME. Background: Liver microsomes are a subcellular fraction often used to study metabolism.

The nature of series [6]: Ratio of unbound brain to plasma partition coefficient in Sprague-Dawley rat at 10 mg/kg, po measured at 1 hr. Set-up: dose 10 mg/kg, route oral. It is filed as ADME, organism-based. In short, it runs like this: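 Oral CNS distribution study in male Sprague-Dawley rats (n=2), 10 mg/kg; brain and plasma sampled one hour post-dose. Total (Kp) and unbound (Kp,uu) brain-plasma partition coefficients calculated, with unbound fractions from plasma and brain homogenate binding.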

Series [7] concerns Plasma. Briefly: Fraction unbound in cynomolgus monkey plasma at 5 uM after 4 hrs by equilibrium dialysis method. The series is classed as ADME, cell-free, Macaca fascicularis. The gist of the method: as §1

Chain of Cannabinoid receptor 1 (Homo sapiens) (P21554 whole entry): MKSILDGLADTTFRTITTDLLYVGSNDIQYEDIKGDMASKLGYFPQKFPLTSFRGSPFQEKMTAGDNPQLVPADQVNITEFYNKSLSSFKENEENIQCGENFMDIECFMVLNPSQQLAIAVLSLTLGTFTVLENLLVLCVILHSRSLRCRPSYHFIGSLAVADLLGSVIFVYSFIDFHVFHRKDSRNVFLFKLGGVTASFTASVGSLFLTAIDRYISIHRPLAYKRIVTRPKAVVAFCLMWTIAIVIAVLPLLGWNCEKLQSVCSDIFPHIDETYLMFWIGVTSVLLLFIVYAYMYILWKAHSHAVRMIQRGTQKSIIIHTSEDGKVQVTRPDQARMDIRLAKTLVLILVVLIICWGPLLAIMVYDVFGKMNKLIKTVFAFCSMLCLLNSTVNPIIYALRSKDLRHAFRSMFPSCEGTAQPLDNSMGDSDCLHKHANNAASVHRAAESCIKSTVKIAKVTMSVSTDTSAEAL

On to `O=C(c1ccc(F)c(F)c1)N1CCN2C(=O)c3ccccc3C12c1ccccc1` (configuration not stated), for which the Activity in series [1] was 0%.

`O=C(c1ccc(F)c(F)c1)N1CCN2C(=O)c3ccccc3[C@@]12c1ccc(Cl)cc1` came in with an inhibition in series [2] of 66%. For the same molecule, the half-life in series [3] is 3.33 days. Further, the Fu is on record as 0.013 in series [4] and 0.001 in series [7]. For the same molecule, it took 25 µM to reach half-maximal inhibition in series [5] (IC50). Also, the “K(p,uu,brain)” value in series [6] came to 0.2.
